Test results as given in ChEMBL document CHEMBL1811783, “Positive GABA(A) receptor modulators from Acorus calamus and structural analysis of (+)-dioxosarcoguaiacol by 1D and 2D NMR and molecular modeling” (J Nat Prod, 2011).

Assays:
Type in all cases: cell-based
Oocyte [1] = test: Allosteric modulation of rat gamma-aminobutyric acid receptor A alpha1beta2gamma2S expressed in Xenopus oocytes assessed as potentiation of GABA-mediated chloride current at 0.1 to 1000 uM after 20 secs by voltage clamp assay
In short: (§1)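 Rat α1β2γ2S cRNAs (1:1:10) injected into collagenase-defolliculated Xenopus oocytes, stored at 18 °C, recorded days 1–5. Two-microelectrode voltage clamp at −70 mV in 90 mM NaCl/1 mM KCl/1 mM MgCl2/1 mM CaCl2/5 mM HEPES pH 7.4. Compounds at 0.1–1000 μM co-applied by fast perfusion with GABA at EC5–10, determined from a 0.1 μM–1 mM GABA concentration–response. Read-out: IGABA potentiation.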

[2] = Allosteric modulation of rat gamma-aminobutyric acid receptor A alpha1beta2gamma2S expressed in Xenopus oocytes assessed as potentiation of GABA-mediated chloride current after 20 secs by voltage clamp assay; details: Oocyte; in short: as §1
Oocyte [3] = test: Allosteric modulation of gamma-aminobutyric acid receptor A alpha1beta2gamma2S expressed in Xenopus oocytes assessed as potentiation of GABA-mediated chloride current at 1 uM by voltage clamp assay
In short: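 Rat α1β2γ2S cRNAs (1:1:10) injected into collagenase-defolliculated oocytes, stored at 18 °C, recorded days 1–5. Two-microelectrode voltage clamp at −70 mV in HEPES-buffered bath (pH 7.4). Compound in bath solution with GABA EC5–10 (from a 0.1 μM–1 mM GABA concentration–response) applied by automated fast perfusion at 300 μL/s. Read-out is IGABA potentiation.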

Structure (SMILES) | Emax (Oocyte [1]) | EC50 [2] | Activity (Oocyte [3])
CC1=CC[C@]2(CC1=O)[C@@H](C)CC[C@H]2C(C)C | 241% | 34 µM | 
C=C1CC/C=C(\C)CC[C@@H](C(C)C)C(=O)C1 | 886% | 135 µM | 
CC1=C2[C@H](/C=C(\C)C(=O)O)CC[C@@H](C)[C@H]2CC1 |  |  | 400%
C[C@@H]1CCC2=C1C=C1C(C)(C)OO[C@@]1(O)C[C@H]2C | 588% | 65.3 µM | 
C=C[C@]1(C)CC[C@@H](C(C)C)C(=O)C1=C(C)C | 164% | 109 µM | 
CCc1cc2c(s1)N(C)C(=O)CN=C2c1ccccc1Cl |  |  | 260%
C/C=C\c1cc(OC)c(OC)cc1OC [CIS-ASARONE] | 1200% | 172 µM | 
Cc1nnc2n1-c1ccc(Cl)cc1C(c1ccccc1Cl)=NC2 |  |  | 253%
Cc1ncc2n1-c1ccc(Cl)cc1C(c1ccccc1F)=NC2 |  |  | 342%
C=C[C@]1(C)CC[C@@H](C(C)C)C(=O)[C@H]1C(=C)C | 669% | 64.8 µM | 
